Results published in ChEMBL document CHEMBL1629600, “Multiple-dose pharmacokinetic behavior of elvucitabine, a nucleoside reverse transcriptase inhibitor, administered over 21 days with lopinavir-ritonavir in human immunodeficiency virus type 1-infected subjects” (Antimicrob Agents Chemother, 2009).

Legend:
[1] = AUC (0 to 24 hrs) in HIV1 infected human at 5 mg after 24 hrs presence of 400 mg of Lopinavir and 100 mg of itonavir; assay type: ADME, organism-based; parameters: time < 24 hr, dose 5 mg; conditions: plasma
Summary of the method: (§1)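 HIV-infected adults (3.6–5.6 log10 RNA copies/ml) given enteric-coated tablets fasting; lopinavir-ritonavir given with food 2 h later. Plasma drawn on days 1 and 21 predose and at 0.5–24 h postdose. LC-MS/MS assay, range 0.500–100 ng/ml. Noncompartmental analysis gave Cmax, Tmax, C24 (24-h concentration) and linear-trapezoidal AUC0-24. Reported as arithmetic mean (%CV), median (range).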

[2] = Cmax in HIV1 infected human at 5 mg after 24 hrs presence of 400 mg of Lopinavir and 100 mg of itonavir; assay type: ADME, organism-based; parameters: dose 5 mg; conditions: in vivo; summary of the method: as §1
[3] = Tmax in HIV1 infected human at 5 mg after 24 hrs presence of 400 mg of Lopinavir and 100 mg of itonavir; assay type: ADME, organism-based; conditions: in vivo; summary of the method: as §1
[4] = Drug level in HIV1 infected human plasma at 5 mg after 24 hrs presence of 400 mg of Lopinavir and 100 mg of itonavir; assay type: ADME; conditions: read-out: Drug uptake; summary of the method: as §1
[5] = AUC (0 to 24 hrs) in HIV1 infected human at 10 mg after 24 hrs presence of 400 mg of Lopinavir and 100 mg of itonavir; assay type: ADME, organism-based; parameters: time < 24 hr, dose 10 mg; conditions: plasma; summary of the method: as §1
[6] = Cmax in HIV1 infected human at 10 mg after 24 hrs presence of 400 mg of Lopinavir and 100 mg of itonavir; assay type: ADME, organism-based; parameters: dose 10 mg; conditions: in vivo; summary of the method: as §1
[7] = Tmax in HIV1 infected human at 10 mg after 24 hrs presence of 400 mg of Lopinavir and 100 mg of itonavir; assay type: ADME, organism-based; conditions: in vivo; summary of the method: as §1
[8] = Drug level in HIV1 infected human plasma at 10 mg after 24 hrs presence of 400 mg of Lopinavir and 100 mg of itonavir; assay type: ADME, organism-based; conditions: read-out: Drug uptake; summary of the method: as §1
[9] = AUC (0 to 24 hrs) in HIV1 infected human at 20 mg after 24 hrs in presence of 400 mg of Lopinavir and 100 mg of itonavir administered once every 12 hrs; assay type: ADME, organism-based; parameters: time < 24 hr, dose 20 mg; conditions: plasma; summary of the method: as §1
[10] = Cmax in HIV1 infected human at 20 mg after 24 hrs in presence of 400 mg of Lopinavir and 100 mg of itonavir administered once every 12 hrs; assay type: ADME, organism-based; parameters: dose 20 mg; conditions: in vivo; summary of the method: as §1
[11] = Tmax in HIV1 infected human at 20 mg after 24 hrs in presence of 400 mg of Lopinavir and 100 mg of itonavir administered once every 12 hrs; assay type: ADME, organism-based; conditions: in vivo; summary of the method: as §1
[12] = Drug level in HIV1 infected human plasma at 20 mg after 24 hrs in presence of 400 mg of Lopinavir and 100 mg of itonavir administered once every 12 hrs; assay type: ADME; conditions: read-out: Drug uptake; summary of the method: as §1
[13] = AUC (0 to 24 hrs) in HIV1 infected human at 5 mg qd for 21 days in presence of 400 mg of Lopinavir and 100 mg of itonavir administered once every 12 hrs; assay type: ADME, organism-based; parameters: time < 24 hr, dose 5 mg; conditions: plasma; summary of the method: as §1
[14] = Cmax in HIV1 infected human at 5 mg qd for 21 days in presence of 400 mg of Lopinavir and 100 mg of itonavir administered once every 12 hrs; assay type: ADME, organism-based; parameters: dose 5 mg; conditions: in vivo; summary of the method: as §1
[15] = Tmax in HIV1 infected human at 5 mg qd for 21 days in presence of 400 mg of Lopinavir and 100 mg of itonavir administered once every 12 hrs; assay type: ADME, organism-based; conditions: in vivo; summary of the method: as §1
[16] = Drug level in HIV1 infected human plasma at 5 mg qd for 21 days in presence of 400 mg of Lopinavir and 100 mg of itonavir administered once every 12 hrs; assay type: ADME, organism-based; conditions: read-out: Drug uptake; summary of the method: as §1
[17] = Half life in HIV1 infected human at 5 mg qd for 21 days in presence of 400 mg of Lopinavir and 100 mg of itonavir administered once every 12 hrs; assay type: ADME, organism-based; conditions: in vivo
Summary of the method: (§2)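 Elimination rate constant and t1/2 obtained by noncompartmental analysis after the day-21 dose, using 336 h of terminal-phase sampling. Plasma collected through day 35 (days 25, 28, 35 after stopping). Concentrations measured by LC-MS/MS, range 0.500–100 ng/ml. Eight subjects per cohort; reported as mean (%CV), median (range).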

[18] = AUC (0 to 24 hrs) in HIV1 infected human at 10 mg qd for 21 days in presence of 400 mg of Lopinavir and 100 mg of itonavir administered once every 12 hrs; assay type: ADME, organism-based; parameters: dose 10 mg, time < 24 hr; conditions: plasma; summary of the method: as §1
[19] = Cmax in HIV1 infected human at 10 mg qd for 21 days in presence of 400 mg of Lopinavir and 100 mg of itonavir administered once every 12 hrs; assay type: ADME, organism-based; parameters: dose 10 mg; conditions: in vivo; summary of the method: as §1
[20] = Tmax in HIV1 infected human at 10 mg qd for 21 days in presence of 400 mg of Lopinavir and 100 mg of itonavir administered once every 12 hrs; assay type: ADME, organism-based; conditions: in vivo; summary of the method: as §1
[21] = Drug level in HIV1 infected human plasma at 10 mg qd for 21 days in presence of 400 mg of Lopinavir and 100 mg of itonavir administered once every 12 hrs; assay type: ADME, organism-based; conditions: read-out: Drug uptake; summary of the method: as §1
[22] = Half life in HIV1 infected human at 10 mg qd for 21 days in presence of 400 mg of Lopinavir and 100 mg of itonavir administered once every 12 hrs; assay type: ADME, organism-based; conditions: in vivo; summary of the method: as §2
[23] = AUC (0 to 24 hrs) in HIV1 infected human at 20 mg administered once every 48 hrs for 21 days in presence of 400 mg of Lopinavir and 100 mg of itonavir administered once every 12 hrs; assay type: ADME, organism-based; parameters: dose 20 mg, time < 24 hr; conditions: plasma; summary of the method: as §1
[24] = Cmax in HIV1 infected human at 20 mg administered once every 48 hrs for 21 days in presence of 400 mg of Lopinavir and 100 mg of itonavir administered once every 12 hrs; assay type: ADME, organism-based; parameters: dose 20 mg; conditions: in vivo; summary of the method: as §1
[25] = Tmax in HIV1 infected human at 20 mg administered once every 48 hrs for 21 days in presence of 400 mg of Lopinavir and 100 mg of itonavir administered once every 12 hrs; assay type: ADME, organism-based; conditions: in vivo; summary of the method: as §1
[26] = Drug level in HIV1 infected human plasma at 20 mg administered once every 48 hrs for 21 days in presence of 400 mg of Lopinavir and 100 mg of itonavir administered once every 12 hrs; assay type: ADME, organism-based; conditions: read-out: Drug uptake; summary of the method: as §1
[27] = Half life in HIV1 infected human at 20 mg administered once every 48 hrs for 21 days in presence of 400 mg of Lopinavir and 100 mg of itonavir administered once every 12 hrs; assay type: ADME, organism-based; conditions: in vivo; summary of the method: as §2
Homo sapiens [28] = assay: Peripheral volume of distribution with respect to the bioavailability in HIV1 infected human at 20 mg administered once every 48 hrs for 21 days in presence of 400 mg of Lopinavir and 100 mg of itonavir administered once every 12 hrs; assay type: ADME, organism-based; conditions: in vivo
Summary of the method: (§3)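 Population compartmental fit to all plasma concentrations over 804 h. Two-compartment model with two first-order absorption rates, lag times per dose and first-order elimination. Relative bioavailability allowed to differ for day 1, the only dose given before lopinavir-ritonavir. Weighting 1/S², with S² = (a + b×Y)². Parameters expressed relative to F (CL/F, V/F).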

[29] = Volume of distribution at steady state with respect to the bioavailability in HIV1 infected human at 20 mg administered once every 48 hrs for 21 days in presence of 400 mg of Lopinavir and 100 mg of itonavir administered once every 12 hrs; assay type: ADME, organism-based; conditions: in vivo, read-out: Vss/F; summary of the method: as §3
[30] = Terminal half life in HIV1 infected human at 20 mg administered once every 48 hrs for 21 days in presence of 400 mg of Lopinavir and 100 mg of itonavir administered once every 12 hrs; assay type: ADME, organism-based; conditions: in vivo, read-out: beta t1/2 (converted); summary of the method: as §3
Homo sapiens [31] = organism: Homo sapiens; assay: Time prior to start absorption at first absorption site in HIV1 infected human at 20 mg after 24 hrs; assay type: ADME, organism-based; conditions: in vivo; summary of the method: as §3
Homo sapiens [32] = organism: Homo sapiens; assay: Time prior to start absorption at second absorption site in HIV1 infected human at 20 mg after 24 hrs; assay type: ADME, organism-based; conditions: in vivo; summary of the method: as §3
Homo sapiens [33] = assay: Time prior to start absorption at first absorption site in HIV1 infected human at 20 mg administered once every 48 hrs for 21 days in presence of 400 mg of Lopinavir and 100 mg of itonavir administered once every 12 hrs; assay type: ADME, organism-based; conditions: in vivo; summary of the method: as §3
Homo sapiens [34] = assay: Time prior to start absorption at second absorption site in HIV1 infected human at 20 mg administered once every 48 hrs for 21 days in presence of 400 mg of Lopinavir and 100 mg of itonavir administered once every 12 hrs; assay type: ADME, organism-based; conditions: in vivo; summary of the method: as §3
Homo sapiens [35] = assay: Absorption rate constant at first absorption site in HIV1 infected human at 20 mg administered once every 48 hrs for 21 days in presence of 400 mg of Lopinavir and 100 mg of itonavir administered once every 12 hrs; assay type: ADME, organism-based; conditions: in vivo; summary of the method: as §3
Homo sapiens [36] = assay: Absorption rate constant at second absorption site in HIV1 infected human at 20 mg administered once every 48 hrs for 21 days in presence of 400 mg of Lopinavir and 100 mg of itonavir administered once every 12 hr; assay type: ADME, organism-based; conditions: in vivo; summary of the method: as §3
[37] = Oral bioavailability in HIV1 infected human at 20 mg after 24 hrs; assay type: ADME, organism-based; conditions: in vivo; summary of the method: as §3
[38] = Apparent oral clearance in HIV1 infected human at 20 mg administered once every 48 hrs for 21 days in presence of 400 mg of Lopinavir and 100 mg of itonavir administered once every 12 hrs; assay type: ADME, organism-based; conditions: in vivo; summary of the method: as §3
Homo sapiens [39] = assay: Central volume of distribution with respect to the bioavailability in HIV1 infected human at 20 mg administered once every 48 hrs for 21 days in presence of 400 mg of Lopinavir and 100 mg of itonavir administered once every 12 hrs; assay type: ADME, organism-based; conditions: in vivo; summary of the method: as §3
Homo sapiens [40] = assay: Distributional clearance with respect to the bioavailability in HIV1 infected human at 20 mg administered once every 48 hrs for 21 days in presence of 400 mg of Lopinavir and 100 mg of itonavir administered once every 12 hrs; assay type: ADME, organism-based; conditions: in vivo; summary of the method: as §3

In the case of `Nc1nc(=O)n([C@@H]2C=C[C@H](CO)O2)cc1F` [ELVUCITABINE], the AUC(0-t) at 24 h [1] is reported as 59.9 ng·h/mL, the Cmax [2] is reported as 7.25 ng/mL and the Tmax [3] is reported as 6.63 h. It also gave a concentration at 24 h [4] of 0.832 ng/mL, an AUC(0-t) at 24 h [5] of 155 ng·h/mL and a Cmax [6] of 25.3 ng/mL. It also gave a Tmax [7] of 3.31 h, a concentration at 24 h [8] of 1.87 ng/mL and an AUC at 24 h [9] of 262 ng·h/mL. The Cmax [10] was 39.1 ng/mL, the Tmax [11] was 3.75 h and the concentration at 24 h [12] was 3.41 ng/mL. It also gave an AUC at 24 h [13] of 214 ng·h/mL, a Cmax [14] of 23.1 ng/mL and a Tmax [15] of 7 h. The concentration at 21 days [16] was 4.38 ng/mL, the half-life [17] was 92.5 h and the AUC at 24 h [18] was 435 ng·h/mL. The Cmax [19] was 49.9 ng/mL, the Tmax [20] was 3.75 h and the concentration at 21 days [21] was 9.7 ng/mL. For the same compound, the half-life [22] was 112 h, the AUC at 24 h [23] was 749 ng·h/mL and the Cmax [24] was 108 ng/mL. For the same compound, the Tmax [25] was 4 h, the concentration at 21 days [26] was 12 ng/mL and the half-life [27] was 105 h. For the same compound, the Vp/F (Homo sapiens [28]) was 1618 L, the Vd/F [29] was 1620 L and the half-life [30] was 120 h. It also gave a Time (Homo sapiens [31]) of 0.363 h, a Time (Homo sapiens [32]) of 0.445 h and a Time (Homo sapiens [33]) of 0.341 h. For the same compound, the Time (Homo sapiens [34]) was 1.02 h, the ka (Homo sapiens [35]) was 0.065 h⁻¹ and the ka (Homo sapiens [36]) was 0.42 h⁻¹. It also gave a bioavailability [37] of 55.4%, a CL/F [38] of 423 mL/min and a Vc/F (Homo sapiens [39]) of 6.43 L. The CLd/F (Homo sapiens [40]) was 15.4 L/h.
